Measured values from PubChem BioAssay.
Values without a mark were called inactive. Activity calls are given as the source filed them.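 How the source made its calls, unless noted: active means viability at or below 30% in both replicate assays; inconclusive means viability at or below 30% in just one of the two assays; inactive means the rest.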

Assay: HUVEC growth inhibition – cell-based, human, primary screen (AID 575);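 further: 100% = median of untreated cell wells with 0.1% DMSO on each plate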
Conditions: HUVEC proliferation, CellTiter-Glo luminescence, 72 h; at 10 µM; active compounds read low
Outline: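 system = HUVEC primary cells | amount = 1250 cells/well | buffer or medium = supplemented EBM, 2% fetal bovine serum | dosing = single-point 10 µM, DMSO 0.1% final | times = 72 h compound incubation | detection = CTG luminescence | read-out = % viability relative to median vehicle-well signal on each plate | control set = vehicle and MePR control wells | format = collagen-coated 384-well format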

Point of comparison: `Cc1ccccc1N(C)S(=O)(=O)c1ccc2[nH]cc(C(=O)NCC3CCCO3)c(=O)c2c1` (stereo not given), viability 90.1%. Against it:
- FC(F)(F)c1cccc(N2CCN(c3nnnn3-c3ccccc3)CC2)c1 — lower, 81%
- COC(=O)c1cc2oc(C)cc2n1CC(=O)Nc1ccc(C)c(C)c1 — lower, 59.5%
- Cc1cc2oc(=O)cc(C)c2c(=O)o1 — higher, 94.8%
- CC(Oc1ccc(Cl)cc1Cl)C(=O)Nc1ncccn1 (stereo not given) — higher, 99.6%
- CC(C(=O)NCCCN1CCOCC1)n1cccc1C(=O)c1ccccc1 (stereo not given) — higher, 97.4%
- CC(C)(C)NCc1cc2ccccc2[nH]c1=O — higher, 99.1%
- Cc1ccc(-c2noc(-c3ccccc3C(=O)NCC3CCCO3)n2)cc1 (stereo not given) — higher, 100%
- Cc1cc(Nc2ccc(C(=O)O)cc2)n2nc(C)nc2n1 — higher, 90.5%
- O=C(CSc1nnnn1C1CCCCC1)N1CCc2ccccc21 — lower, 60.9%
- Cc1cc(C)c2c(n1)nn1c(N3CCN(c4cccc(Cl)c4)CC3)cc(C)nc21 — lower, 61.8%
- CC(=O)NC(Cc1cc(C)ccc1C)C(=O)N1CCN(C(=O)Nc2ccc(C(C)=O)cc2)CC1 (stereo not given) — higher, 109%
- Cc1nnc(SCCn2c(N3CC(C)CC(C)C3)nc3c2c(=O)n(C)c(=O)n3C)s1 (stereo not given) — higher, 93.8%
- CC(C)CCNC(=O)NC(=O)CN1C(=O)NC2(CCCCC2)C1=O — higher, 104%
- COc1ccc(C(=O)Nc2cccc(-c3nc4ncccc4o3)c2C)cc1OC — lower, 81.8%
- Cc1ccc(S(=O)(=O)NCC2CCC(C(=O)NCCCN3CCOCC3)CC2)cc1 (stereo not given) — higher, 92.7%
- Cc1ccc(NC(=O)CSc2nnc(-c3ccncc3)n2C)cc1C — higher, 110%
- O=C(OCC#CCSc1nnc(-c2ccncc2)o1)c1cccs1 — lower, 88.2%
- O=C(NCc1cccnc1)C1c2ccccc2C(=O)N1Cc1ccco1 (stereo not given) — higher, 92%
- CCc1nnc(NC(=O)CSc2nnc3scc(-c4ccc(C)cc4)n23)s1 — higher, 108%
- CC(C)(C)C(=O)Oc1cc(N)n(S(=O)(=O)c2ccccc2)n1 — higher, 102%
- Cc1cnc(NC(=O)CSc2nc3ccccc3c(=O)[nH]2)s1 — lower, 76.5%
- O=C(CCN1C(=O)c2ccccc2C1=O)OCN1C(=O)c2ccccc2C1=O — higher, 97.7%
- CCOC(=O)CNC(=O)c1c(C)nn(-c2ccccc2)c1Cl — higher, 96.2%
- COc1ccc(NC(=O)CN2CCN(CC(=O)Nc3cc(OC)cc(OC)c3)CC2)cc1 — higher, 97.8%
- CCCn1nc(NS(=O)(=O)c2ccccc2)c2cc3ccccc3nc21 — lower, 76.5%
- CCOC(=O)C1=C(C)NC(C)=C(C(=O)OCC)C1c1cc(N)ccc1OC(F)F — lower, 76.6%
- CC1=C(C(=O)OCc2ccccc2)C(c2ccc(C)o2)C2=C(CCCC2=O)N1 (stereo not given) — higher, 113%
- O=C(Nc1ccccc1-c1ccccc1)NC1CCN(CC(=O)N2CCOCC2)CC1 — higher, 91.7%
- CCN(C1CCCCC1)S(=O)(=O)c1ccc(OC)c(C)c1 — higher, 91.5%
- COc1ccc(N2C(=O)CC(N3CCN(c4ccccc4F)CC3)C2=O)cc1 (stereo not given) — higher, 91.1%
- COc1cc(OC)cc(-n2nnnc2SCC(=O)N2CCCC2)c1 — higher, 94.9%
- O=C(O)c1cc(Cl)c(Cl)cc1C(=O)N1CCCC1 — lower, 87.2%
- Nn1c(CSc2nc3ccccc3o2)nnc1CSc1nc2ccccc2o1 — higher, 115%
- CN=C1CC(C)(C)CC(=O)/C1=C(/O)CCC(=O)NC — higher, 95.5%
- CCOC(=O)c1ccc(NC(=O)c2ccc(NS(C)(=O)=O)cc2)cc1 — higher, 92.1%
- CCN(CC)CCCN(Cc1cc2cc(OC)ccc2[nH]c1=O)C(=O)Nc1ccccc1 — lower, 65.8%
- O=C(COC(=O)CCC(=O)c1cccs1)NCc1ccco1 — lower, 89.3%
- O=C(Cn1cnc2ccccc2c1=O)NCCC(=O)N1CCN(Cc2ccccc2)CC1 — higher, 98.6%
- CC(C)C(c1nnnn1CC1CCCO1)N1CCN(Cc2ccc3c(c2)OCO3)CC1 (stereo not given) — higher, 113%

Assay: H69AR cell proliferation blockers – human, duplicate replicates, primary screen (AID 580;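 active means viability at or under a set limit in both replicates, limit being median viability minus 3 SD, cut at about 48% in these data, passing the limit was not always enough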;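 further: 100% = mean luminescence of untreated wells and 0% = no signal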)
Conditions: H69AR lung tumor cells viability, ATP luminescence, 72 h; at 10 µM; active compounds read low

Point of comparison: `Cc1nnc(SCCn2c(N3CC(C)CC(C)C3)nc3c2c(=O)n(C)c(=O)n3C)s1` (stereo not given), viability 95.9%. Against it:
- FC(F)(F)c1cccc(N2CCN(c3nnnn3-c3ccccc3)CC2)c1 — lower, 84.7%
- COC(=O)c1cc2oc(C)cc2n1CC(=O)Nc1ccc(C)c(C)c1 — lower, 83.8%
- Cc1cc2oc(=O)cc(C)c2c(=O)o1 — higher, 108%
- CC(Oc1ccc(Cl)cc1Cl)C(=O)Nc1ncccn1 (stereo not given) — higher, 97.2%
- CC(C(=O)NCCCN1CCOCC1)n1cccc1C(=O)c1ccccc1 (stereo not given) — lower, 95%
- CC(C)(C)NCc1cc2ccccc2[nH]c1=O — lower, 93.2%
- Cc1ccc(-c2noc(-c3ccccc3C(=O)NCC3CCCO3)n2)cc1 (stereo not given) — higher, 100%
- Cc1cc(Nc2ccc(C(=O)O)cc2)n2nc(C)nc2n1 — higher, 109%
- O=C(CSc1nnnn1C1CCCCC1)N1CCc2ccccc21 — lower, 87.1%
- CC(=O)NC(Cc1cc(C)ccc1C)C(=O)N1CCN(C(=O)Nc2ccc(C(C)=O)cc2)CC1 (stereo not given) — lower, 88.7%
- CC(C)CCNC(=O)NC(=O)CN1C(=O)NC2(CCCCC2)C1=O — higher, 96.9%
- COc1ccc(C(=O)Nc2cccc(-c3nc4ncccc4o3)c2C)cc1OC — lower, 92.8%
- Cc1ccc(S(=O)(=O)NCC2CCC(C(=O)NCCCN3CCOCC3)CC2)cc1 (stereo not given) — lower, 88.6%
- Cc1ccc(NC(=O)CSc2nnc(-c3ccncc3)n2C)cc1C — lower, 92.2%
- O=C(OCC#CCSc1nnc(-c2ccncc2)o1)c1cccs1 — lower, 82%
- O=C(NCc1cccnc1)C1c2ccccc2C(=O)N1Cc1ccco1 (stereo not given) — lower, 92.9%
- CCc1nnc(NC(=O)CSc2nnc3scc(-c4ccc(C)cc4)n23)s1 — higher, 96.6%
- CC(C)(C)C(=O)Oc1cc(N)n(S(=O)(=O)c2ccccc2)n1 — lower, 87.1%
- Cc1cnc(NC(=O)CSc2nc3ccccc3c(=O)[nH]2)s1 — lower, 93.3%
- O=C(CCN1C(=O)c2ccccc2C1=O)OCN1C(=O)c2ccccc2C1=O — lower, 91.8%
- CCOC(=O)CNC(=O)c1c(C)nn(-c2ccccc2)c1Cl — lower, 90%
- COc1ccc(NC(=O)CN2CCN(CC(=O)Nc3cc(OC)cc(OC)c3)CC2)cc1 — lower, 83.1%
- CCCn1nc(NS(=O)(=O)c2ccccc2)c2cc3ccccc3nc21 — higher, 120%
- CCOC(=O)C1=C(C)NC(C)=C(C(=O)OCC)C1c1cc(N)ccc1OC(F)F — higher, 111%
- CC1=C(C(=O)OCc2ccccc2)C(c2ccc(C)o2)C2=C(CCCC2=O)N1 (stereo not given) — higher, 103%
- O=C(Nc1ccccc1-c1ccccc1)NC1CCN(CC(=O)N2CCOCC2)CC1 — higher, 99.3%
- CCN(C1CCCCC1)S(=O)(=O)c1ccc(OC)c(C)c1 — lower, 93.1%
- Cc1ccccc1N(C)S(=O)(=O)c1ccc2[nH]cc(C(=O)NCC3CCCO3)c(=O)c2c1 (stereo not given) — lower, 91.7%
- COc1ccc(N2C(=O)CC(N3CCN(c4ccccc4F)CC3)C2=O)cc1 (stereo not given) — higher, 105%
- COc1cc(OC)cc(-n2nnnc2SCC(=O)N2CCCC2)c1 — lower, 87.4%
- O=C(O)c1cc(Cl)c(Cl)cc1C(=O)N1CCCC1 — higher, 98.7%
- Nn1c(CSc2nc3ccccc3o2)nnc1CSc1nc2ccccc2o1 — higher, 103%
- CN=C1CC(C)(C)CC(=O)/C1=C(/O)CCC(=O)NC — higher, 102%
- CCOC(=O)c1ccc(NC(=O)c2ccc(NS(C)(=O)=O)cc2)cc1 — lower, 82.9%
- CCN(CC)CCCN(Cc1cc2cc(OC)ccc2[nH]c1=O)C(=O)Nc1ccccc1 — lower, 77.7%
- O=C(COC(=O)CCC(=O)c1cccs1)NCc1ccco1 — lower, 79.8%
- O=C(Cn1cnc2ccccc2c1=O)NCCC(=O)N1CCN(Cc2ccccc2)CC1 — lower, 89.8%
- CC(C)C(c1nnnn1CC1CCCO1)N1CCN(Cc2ccc3c(c2)OCO3)CC1 (stereo not given) — lower, 95.3%

For `Cc1cc(C)c2c(n1)nn1c(N3CCN(c4cccc(Cl)c4)CC3)cc(C)nc21`, the viability was 23.1% (active).
